High-throughput results as filed in PubChem BioAssay.
The list is not random: actives were taken first. Their share in the collection is about 1.9%.
Rin1 Abl inh = human Rin1-Abl interaction inhibition. inhibition, % at 7.35 µM. TR-FRET Rin1/Abl binding, biochemical. 360,000 tested, 0.4% active; in the data active = inhibition above about 5%, passing the limit was not always enough
Rpn11 block = Rpn11 (human) deubiquitinase inhibition; human 26S proteasome, Ub4-pepOG fluorescence polarization; 20S core pre-blocked with epoxomicin; O00487; inhibition, % at 20 µM; 360,000 tested, 0.59% active;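 active = inhibition at 20 µM, scaled to each plate's controls, above about 33%, limit read from the data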
Target sequence (O00487 whole entry, looked up): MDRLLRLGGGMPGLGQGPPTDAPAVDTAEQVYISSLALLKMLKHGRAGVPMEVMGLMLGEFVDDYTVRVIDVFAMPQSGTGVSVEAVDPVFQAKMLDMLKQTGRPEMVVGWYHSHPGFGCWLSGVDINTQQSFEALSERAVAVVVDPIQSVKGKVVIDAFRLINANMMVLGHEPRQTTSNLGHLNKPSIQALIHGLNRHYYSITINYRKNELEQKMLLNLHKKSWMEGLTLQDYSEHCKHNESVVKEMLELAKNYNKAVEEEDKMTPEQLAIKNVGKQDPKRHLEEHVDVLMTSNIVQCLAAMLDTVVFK
NadD inh = blocks S. aureus nicotinate mononucleotide adenylyltransferase | AID 602399 | inhibition, % at 20 µM | 360,000 tested, 0.78% active | purified NadD enzyme, colorimetric absorbance read-out; in the data active = inhibition above about 26%
XiGFP reactiv = reactivates the inactive X chromosome in mouse fibroblasts. XiGFP mouse fibroblasts, % GFP-positive cells imaging, 3 d; cells co-treated with 5-aza-dC sensitizer; scaled so ellipticine positive control = 100%. activation, % at 7.58 µM. 360,000 tested, 0.055% active;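 active = mean normalized replicate activation at least 10% and every replicate at or above 10%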;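 note: 0% = median of on-plate neutral control wells and 100% = ellipticine 6 µM median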
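System: 68-5-11 XiGFP fibroblast line | Buffer or medium: DMEM containing 5-aza-dC | Compound: Single point | Times: Compounds 3 days, fix/stain 15 min at room temperature | Benchmarks: Positive control ellipticine, 6 µM final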
ABHD5-PLIN5 inh = inhibitors of human ABHD5-perilipin-5 interaction; AID 602281; Split G. princeps luciferase complementation, luminescence, 4 h; Q00G26+Q8WTS1; inhibition, % at 4 µM; 360,000 tested, 0.78% active;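 active = inhibition above the mean inhibition across every tested compound plus 3 SD, cut at about 22% in these data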;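 note: 0% = DMSO only wells and the 100% control is not disclosed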
Rin1 Abl conf = confirmation of inhibitors of human Rin1-Abl interaction; shares compounds with Rin1 Abl inh; TR-FRET Rin1-Abl binding, purified proteins; inhibition, % at 7.35 µM; 1,300 tested, 49% active; AID 602124
GFP quench = counter-screen for Rin1-Abl inhibitors: GFP fluorescence quenchers | shares compounds with Rin1 Abl inh | inhibitors/quenchers counterscreen | inhibition, % at 6.75 µM | 1,300 tested, 8.5% active;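 note: ABL1-eGFP fusion protein alone without its partner RIN1-SBP; 0% = protein with vehicle and 100% = wells lacking protein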
GFP quench DR = quenches GFP in dose response, Rin1-Abl counter-screen; 230 tested, under 10 active; AID 602182; GFP fluorescence interference/quenching counterscreen; shares compounds with Rin1 Abl inh; IC50, µM; call rule not given here;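 note: ABL1-eGFP fusion protein alone without its RIN1 binding partner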
* hit, by the source's call. Cut-off read from the data, not from the text of the source, unless noted: active = inhibition above about 6.5%; inactive = the rest.

How did CC(=O)Nc1ccc2c(c1)C(=O)N(C)C[C@@H](C)[C@@H](CN(C)C)O2 do in these assays?
XiGFP reactiv: 0.0

How did COc1ccccc1-c1ccc(/C=C2/C=C(CC(C)C)OC2=O)o1 do in these assays?
Rin1 Abl inh: -3.3; Rpn11 block: 21.2; NadD inh: 17.1; XiGFP reactiv: 0.1; ABHD5-PLIN5 inh: 13.1

How did OCC[C@@H]1C[C@@H](O)[C@H](O)[C@@]2(Cc3ccccc3CO2)O1 do in these assays?
Rin1 Abl inh: 8.9*; Rpn11 block: 1.0; NadD inh: 0.2; XiGFP reactiv: 0.0; ABHD5-PLIN5 inh: 3.9; Rin1 Abl conf: -2.5; GFP quench: -0.7

What do the screens show for `COCCn1nnnc1C(CC(C)C)N1CCN(c2nc3ccccc3s2)CC1` (stereo not drawn)?
Rin1 Abl inh: 9.3*; Rpn11 block: -0.5; NadD inh: 1.3; XiGFP reactiv: 0.3; ABHD5-PLIN5 inh: -6.5; Rin1 Abl conf: -2.3; GFP quench: 0.1

How did CCCCNC(=O)C1(C)CCCCCN1Cc1cccc2c(OC)cc(C(=O)OCC)cc12 (stereo not drawn) do in these assays?
Rin1 Abl inh: 6.9*; Rpn11 block: 4.9; NadD inh: 9.5; XiGFP reactiv: 0.1; ABHD5-PLIN5 inh: -3.6; Rin1 Abl conf: -2.2; GFP quench: 0.6

What do the screens show for `O=C(CCN1CCN(c2ccccc2)CC1)N/N=C/c1ccc(O)c(O)c1O`?
Rin1 Abl inh: 18.7*; Rpn11 block: -52.7; NadD inh: 29.5; XiGFP reactiv: 0.0; ABHD5-PLIN5 inh: -14.7; Rin1 Abl conf: 50.6*; GFP quench: 13.2*

What do the screens show for `C[C@H]1CN([C@@H](C)CO)C(=O)c2cc(Br)cnc2O[C@H]1CN(C)S(=O)(=O)c1ccc(F)cc1`?
XiGFP reactiv: -1.0

How did COc1ccc(C2C(C(=O)N3CCN(c4ccccn4)CC3)CCC(=O)N2c2ccc(OC)cc2)cc1 (stereo not drawn) do in these assays?
Rin1 Abl inh: 7.5*; Rpn11 block: -1.1; NadD inh: -0.9; XiGFP reactiv: 0.0; ABHD5-PLIN5 inh: 15.2; Rin1 Abl conf: 4.0; GFP quench: -3.4

Results for OCCN(CCO)c1ncnc2c1sc1nc(N3CCOCC3)c3c(c12)CCCC3 ?
Rin1 Abl inh: 10.8*; Rpn11 block: 4.8; NadD inh: -12.8; ABHD5-PLIN5 inh: 6.9; Rin1 Abl conf: 8.3*; GFP quench: -0.6

How did CCCC(=O)NC(c1ccccc1OC)c1ccc2cccnc2c1O (stereo not drawn) do in these assays?
Rin1 Abl inh: 7.0*; Rpn11 block: 0.3; NadD inh: 8.5; ABHD5-PLIN5 inh: -2.0; Rin1 Abl conf: 4.8; GFP quench: 3.1

How did CN(C)CCNc1ncnc2c1sc1nc(N3CCOCC3)c3c(c12)CC(C)(C)SC3 do in these assays?
Rin1 Abl inh: 27.0*; Rpn11 block: 7.1; NadD inh: -8.7; ABHD5-PLIN5 inh: 3.2; Rin1 Abl conf: 25.9*; GFP quench: 2.0; GFP quench DR: >67.5

What do the screens show for `COc1ccc(CN(CCC(c2ccc(F)cc2)C2CCOC(C)(C)C2)C(=O)c2ccco2)cc1` (stereo not drawn)?
Rin1 Abl inh: 5.5*; Rpn11 block: -7.5; NadD inh: 5.7; XiGFP reactiv: 0.0; ABHD5-PLIN5 inh: 2.6; Rin1 Abl conf: 17.7*; GFP quench: 0.4

How did Cc1ccc(S(=O)(=O)NN2C(=O)/C(=C/c3cccc(F)c3)SC2=S)cc1 do in these assays?
Rin1 Abl inh: -0.2; Rpn11 block: 2.2; NadD inh: 10.4; XiGFP reactiv: 0.0; ABHD5-PLIN5 inh: -9.3

Results for COc1ccc(OC)c(CCNC(=O)Cc2ccc(NC3=NC4CS(=O)(=O)CC4S3)cc2)c1 (stereo not drawn) ?
Rin1 Abl inh: 11.1*; Rpn11 block: 1.1; NadD inh: -0.6; XiGFP reactiv: 0.0; ABHD5-PLIN5 inh: -12.2; Rin1 Abl conf: 13.3*; GFP quench: -0.7

How did CN(C)CC(=O)Nc1ccc2c(c1)[C@H]1C[C@H](CC(=O)NC3CCCC3)O[C@H](CO)[C@H]1O2 do in these assays?
XiGFP reactiv: 0.3
